PglD inh: blocks C. jejuni PglD acetyltransferase activity; 360,000 compounds, 0.098% hits; purified PglD enzyme, DTNB colorimetric CoA detection; inhibition, % at 12.5 µM; in the data active = inhibition above about 16%, passing the limit was not always enough
Mot1-301 SUMO: inhibitors of SUMOylation pathway: yeast Mot1-301 growth rescue | growth rescue, % at 18.8 µM | S. cerevisiae Mot1-301 growth rescue, ATP luminescence, 38.5C; percent above DMSO median, 100 means doubled | 320,000 compounds, 1% hits;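 active = every valid replicate shows activation above 250% relative to neutral control wells; inactive = the rest, any valid replicate at or below 250%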;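 also: OY570 slx delta 5 strain wells were the positive control but not used for scaling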
CR mimetic SO: lowers age-related superoxide in aged yeast cells. S. cerevisiae aged cells, superoxide DHE fluorescence; active compounds read low. superoxide response (% of plate mean), % at 10 µM. 330,000 compounds, 0.18% hits. AID 2690;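 active = superoxide response under a set limit, about three screen SD below normal, cut at about 65% in these data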;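 also: yeast aged for seven days with compound at 30 °C before DHE staining; 100% = average MFI of all compound-treated wells on the plate with controls excluded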
rRNA inh HTS: inhibitors of bacterial rRNA selective over humanized ribosomes. E. coli WT GFP vs humanized-ribosome RFP mutants, fluorescence, 24 h; active compounds read low; DMSO median 0, no signal -100. GFP signal change (wild-type ribosome), % (no concentration beside the values). 350,000 compounds, 1.6% hits;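 active = significant combined selectivity score with lowered wild-type GFP, culture density cut under 30%, mutant RFP and density less affected; inactive = any of these conditions unmet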
Cneo AK release: Cryptococcus neoformans lysis via adenylate kinase release; AID 651654; 360,000 compounds, 0.2% hits; lysis activity, % at 15 µM; C. neoformans lysis, adenylate kinase release luminescence, 4 h; normalised: neutral wells 0, clomiphene wells 100;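 active = mean lysis activity across replicates of at least 80%, whatever share of replicates individually reach that level; inactive = mean lysis activity below 80%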
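Schedule: static 4 h at 37 °C with compound, 1 h detection; system: C. neoformans cells; benchmarks: Clomiphene as positive control; buffer or medium: fresh YPD medium; measure: luminescence rise reflecting yeast cell lysis; measured by: luminescent adenylate kinase detection reagent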
An asterisk follows results filed as active; i = inactive; . = not tested or not shown. The list is not random: actives were taken first. Their share in the collection is about 2.2%.

SMILES | PglD inh | Mot1-301 SUMO | CR mimetic SO | rRNA inh HTS | Cneo AK release
O=C(CCCOc1ccc(Cl)cc1Cl)Nc1ccc(O)cc1C(=O)O | -5 | 7 | 126 | 3 | 1
CC(=NNC(=O)c1ccncc1)c1ccccc1O | -6 | . | . | -30* | 0
Cc1ccc(C(=O)NC(=S)c2c(C)cc3ccccn23)cc1 | 6 | . | . | -15* | 10
Cc1noc(C)c1NC(=O)Nc1ccc2c(c1)C(=O)N([C@H](C)CO)C[C@H](C)[C@@H](CN(C)C(=O)Nc1ccc(F)cc1)OCCCC[C@@H](C)O2 | -2 | . | . | -2 | -2
C[C@H]1CN(C)C(=O)c2cccc(N)c2O[C@@H]1CN(C)C(=O)OC(C)(C)C | . | . | . | -1 | .
COc1ccc(C(=O)N/N=C(\Cc2ncc[nH]2)c2ccccc2)cc1 | 2 | -7 | 87 | 6 | -2
CCOC(=O)c1c(NC(=O)COC(=O)c2ccccn2)sc2c1CCC2 | 6 | 3 | 107 | -18* | 0
CSc1cccc(NC(=S)N(CCN(C)C)C(C)c2ccncc2)c1 (stereo not given) | 3 | 318* | 78 | 9 | 1
CC(=O)Nc1ccc2c(c1)C(=O)N(C)[C@H]1CC[C@H](CC(=O)NCc3ccc(Cl)cc3)O[C@@H]1CO2 | 3 | . | . | 0 | 38
COc1ccc(CCNC(=O)c2cccc([N+](=O)[O-])c2)cc1OC | . | 19 | 95 | -1 | .
O=C(C[C@H]1CC[C@H](NC(=O)C2CC2)[C@H](CO)O1)NCC1CC1 | -2 | . | . | 2 | -5
O=c1[nH]c(SCc2ccccc2Cl)nc2c1CCCC2 | 2 | -1 | 96 | . | 3
CO[C@@H]1CN(C)C(=O)c2cc(NS(C)(=O)=O)ccc2OC[C@@H](C)N(C(=O)C2CCC2)C[C@H]1C | -1 | . | . | 0 | 0
CCOC(=O)CS(=O)(=O)c1ccccc1 | 1 | . | 105 | . | -1
C[C@@H]1CN([C@H](C)CO)C(=O)c2cc(/C=C/c3ccccc3)cnc2O[C@@H]1CN(C)C(=O)c1ccc2c(c1)OCO2 | 0 | . | . | 0 | 5
COc1ccc(NC(=O)Nc2cccc3c2O[C@@H](CN(C)S(=O)(=O)c2ccc(OC)cc2)[C@H](C)CN([C@H](C)CO)C3=O)cc1 | 3 | . | . | -3 | -5
O=C(NC1=NN(c2ccccc2)CC1)Nc1ccccc1F | 9 | 85 | 96 | -32* | 1
Cc1[nH]c2ccccc2c1C(C[N+](=O)[O-])c1cccc(O)c1 (stereo not given) | . | 129 | 100 | -33* | .
C[C@@H]1CCCCO[C@@H](CN(C)C(=O)c2ccncc2)[C@@H](C)CN([C@H](C)CO)C(=O)c2cc(NS(=O)(=O)c3ccc(F)cc3)ccc2O1 | -7 | . | . | -1 | -4
Cc1noc(C)c1NC(=O)N(C)C[C@H]1OCCCC[C@H](C)Oc2ccc(NS(=O)(=O)c3ccc(Cl)cc3)cc2C(=O)N([C@H](C)CO)C[C@@H]1C | -2 | . | . | 0 | 4
O=C(NC1CCC1)[C@@H]1[C@@H](CO)[C@@H]2Cn3c(ccc(-c4ccccc4)c3=O)[C@@H]2N1CCc1ccccc1 | -2 | . | . | -5 | 0
c1ccc(CN2CCN(C3CCCSc4ccccc43)CC2)cc1 (stereo not given) | 7 | 9 | 92 | -30* | 5
C[C@@H]1CN([C@@H](C)CO)C(=O)Cc2cc(NS(=O)(=O)c3ccccc3)ccc2O[C@@H]1CN(C)Cc1ccc(C(=O)O)cc1 | . | . | . | 3 | .
Cc1cccc(CN2C(=O)c3ccccc3Sc3ccc(C(=O)O)cc32)c1 | 4 | 101 | 99 | -21* | -2
Cc1noc(C)c1NC(=O)N(C)C[C@H]1OCCCC[C@@H](C)Oc2ccc(NC(=O)Nc3cccc4ccccc34)cc2C(=O)N([C@@H](C)CO)C[C@H]1C | -5 | . | . | -15* | 9
SMILES | PglD inh | Mot1-301 SUMO | CR mimetic SO | rRNA inh HTS | Cneo AK release
Cc1onc(-c2ccccc2)c1C(=O)NC(=S)NNC(=O)c1ccncc1 | -4 | 4 | 98 | -36* | 2
CO[C@H]1CN(C)C(=O)c2cc(NC(=O)Nc3c(C)noc3C)ccc2OC[C@@H](C)NC[C@@H]1C | 0 | . | . | -1 | 1
C#CCSc1nnc(-c2cccc3ccccc23)o1 | . | 1 | 95 | . | .
COc1cc2cc(C(=O)NCCc3c[nH]c4ccccc34)c(N)nc2cc1OC | . | . | . | -31* | .
O=C(C[C@H]1CC[C@H](NC(=O)NC2CCCC2)[C@@H](CO)O1)NCc1ccc(F)cc1 | -2 | . | . | -8 | 2
CN1[C@@H]2c3ccc(-c4ccccc4)c(=O)n3C[C@H]1[C@H](CO)[C@H]2C(=O)NCC1CCCCC1 | -1 | . | . | -3 | -1
COCC(=O)Nc1ccc2c(c1)C(=O)N(C)C[C@H](OC)[C@@H](C)CN(C(=O)NC(C)C)[C@@H](C)CO2 | 0 | . | . | -2 | 1
CC(=O)Oc1cc(C)cc2oc(=O)cc(-c3ccccc3)c12 | -1 | -16 | 91 | -30 | 1
COc1ccccc1Nc1ncnc2nc[nH]c12 | 5 | 8 | 99 | . | 1
CCOC(=O)c1sc(/S(C)=N\S(=O)(=O)c2cccc(Cl)c2)c2c1CCC=C2 (stereo not given) | . | -4 | 89 | -19* | .
Cc1onc(-c2c(Cl)cccc2Cl)c1C(=O)Nc1ccc2c(c1)OCO2 | -7 | 6 | 91 | -22* | 1
COc1ccc(S(=O)(=O)N(C)C[C@@H]2Oc3c(NS(C)(=O)=O)cccc3C(=O)N([C@@H](C)CO)C[C@@H]2C)cc1 | -1 | . | . | 3 | 0
CCCCn1nc2cc(C(=O)NCCc3ccc(C)cc3)ccc2c1OCC | -2 | -15 | 96 | -38* | 0
O=C(CN1C(=O)NC(c2ccccc2)(c2ccccc2)C1=O)NCc1cccs1 | 1 | . | . | -36* | 0
Cc1ccc(C(=O)COC(=O)C(C)N2C(=O)C3C4CCC(C4)C3C2=O)cc1 (stereo not given) | -3 | 20 | 105 | -16 | -1
CCCC(=O)Nc1ccc2c(c1)C(=O)N(C)C[C@H](OC)[C@H](C)CN(C)[C@H](C)CO2 | -3 | . | . | 1 | 20
O=C(Nc1ccccc1Br)C1CCN(C(=O)Cc2ccccc2)CC1 | -4 | 352 | 103 | . | 6
CO[C@H]1CN(C)C(=O)c2cc(NC(=O)c3ccccc3F)ccc2OC[C@@H](C)N(CC2CC2)C[C@H]1C | 0 | . | . | 2 | -22
O=C1OCCN1C(=O)[C@H]1[C@H](c2ccc(Cl)cc2)C(c2ccc(F)cc2)=NN1c1ccc(Br)cc1 | -3 | . | 94 | 14 | 1
CCc1ccc(NCc2ccc(OC)c(Cn3ccnc3)c2)cc1 | 5 | 341* | 98 | -43 | -3
C/C(=N\NC(=O)c1ccc(N/N=C(\C)c2ccc(O)cc2)cc1)c1ccc(O)cc1 | . | 40 | i | -21* | .
CO[C@H]1C=CO[C@@]2(C)Oc3c(C)c(O)c4c(O)c(c5c(c4c3C2=O)NC2(CCN(CC(C)C)CC2)N=5)=NC(=O)C(C)=CC=C[C@H](C)[C@H](O)[C@@H](C)[C@@H](O)[C@@H](C)[C@H](OC(C)=O)[C@@H]1C | . | 8 | 62* | . | .
CCOC(=O)CCc1c(C)c2ccc(OC3CCCCC3=O)cc2oc1=O (stereo not given) | 9 | -15 | 90 | -21* | 0
C[C@@H]1CN([C@H](C)CO)C(=O)Cc2cc(NC(=O)NC3CCCCC3)ccc2O[C@@H]1CN(C)Cc1ccccc1 | 3 | . | . | 2 | 92*
CS(=O)(=O)Nc1ccc(C(=O)Nc2ccccc2C(=O)N2CCCC2)cc1 | 0 | 545* | 85 | . | 12

Compound activity from PubChem.
